Laboratory results as given in ChEMBL document CHEMBL1128245, “Dual-acting thromboxane receptor antagonist/synthase inhibitors: synthesis and biological properties of [2-substituted-4-(3-pyridyl)-1,3-dioxan-5-yl] alkenoic acids” (J Med Chem, 1995).

Assays:
[1] = test system: Canis familiaris; assay: Ex vivo TXA2 ([…]) antagonist activity was determined for U-46,619 induced aggregation (dose ratio) after 2 hr of oral dosing (10 mg/kg) in the dog; type: functional, Canis lupus familiaris
Outline: (§1)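 Dogs (n = 4) dosed orally, blood sampled at 2, 5, 8 and 24 h. Platelet-rich plasma aggregated with U46619 plus a predetermined threshold ADP concentration (about 0.4–1.2 × 10^-6 M), compared before vs after dosing to give a U46619 dose ratio. ">" marks the maximum achievable ratio at top U46619 (1 × 10^-4 M).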

[2] = test system: Canis familiaris; assay: Ex vivo TXA2 ([…]) antagonist activity was determined for U-46,619 induced aggregation (dose ratio) after 2 hr of oral dosing (3 mg/kg) in the dog; type: functional, Canis lupus familiaris; outline: as §1
[3] = test system: Canis familiaris; assay: Ex vivo TXA2 ([…]) antagonist activity was determined for U-46,619 induced aggregation (dose ratio) after 5 hr of oral dosing (3 mg/kg) in the dog; type: functional, Canis lupus familiaris; outline: as §1
[4] = test system: Rattus norvegicus; assay: Ex vivo […] (TXA2 synthase) inhibitory activity after 5 hr of oral dosing (3 mg/kg) in the rat; type: functional
Outline: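 Rats (n = 6) gavaged, anesthetized, aortic blood taken at 1, 3 or 5 h after dosing. A blood aliquot was challenged with collagen and TXB2 measured by radioimmunoassay; expressed as % inhibition of TXA2 synthase (±SEM).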

[5] = test system: Rattus norvegicus; assay: Ex vivo TXA2 ([…]) antagonist activity was determined for U-46,619 induced aggregation (dose ratio) after 5 hr of oral dosing (5 mg/kg) in the rat; type: functional
Outline: (§2)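 Conscious rats (n = 6) dosed by oral gavage, then anesthetized and bled from the abdominal aorta at 1, 3 or 5 h. Platelet-rich plasma aggregated with U46619 before and after dosing to give a U46619 dose ratio. ">" values mark the maximum dose ratio achievable at the top U46619 concentration (1 × 10^-4 M).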

[6] = test system: Rattus norvegicus; assay: Ex vivo TXA2 ([…]) antagonist activity was determined for U-46,619 induced aggregation (dose ratio) after 1 hr of oral dosing (10 mg/kg) in the rat; type: functional; outline: as §2
[7] = test system: Rattus norvegicus; assay: Ex vivo TXA2 ([…]) antagonist activity was determined for U-46,619 induced aggregation (dose ratio) after 5 hr of oral dosing (10 mg/kg) in the rat; type: functional; outline: as §2
[8] = test system: Rattus norvegicus; assay: Ex vivo TXA2 ([…]) antagonist activity was determined for U-46,619 induced aggregation (dose ratio) after 5 hr of oral dosing (1 mg/kg) in the rat; type: functional; outline: as §2
[9] = test system: Rattus norvegicus; assay: Ex vivo TXA2 ([…]) antagonist activity was determined for U-46,619 induced aggregation (dose ratio) after 5 hr of oral dosing (3 mg/kg) in the rat; type: functional; outline: as §2
[10] = biological target: T1, Thromboxane-A synthase (Homo sapiens, UniProt P24557); assay: In vitro Inhibition of thromboxane synthase from human blood platelet microsomes
T1 sequence (P24557 whole entry): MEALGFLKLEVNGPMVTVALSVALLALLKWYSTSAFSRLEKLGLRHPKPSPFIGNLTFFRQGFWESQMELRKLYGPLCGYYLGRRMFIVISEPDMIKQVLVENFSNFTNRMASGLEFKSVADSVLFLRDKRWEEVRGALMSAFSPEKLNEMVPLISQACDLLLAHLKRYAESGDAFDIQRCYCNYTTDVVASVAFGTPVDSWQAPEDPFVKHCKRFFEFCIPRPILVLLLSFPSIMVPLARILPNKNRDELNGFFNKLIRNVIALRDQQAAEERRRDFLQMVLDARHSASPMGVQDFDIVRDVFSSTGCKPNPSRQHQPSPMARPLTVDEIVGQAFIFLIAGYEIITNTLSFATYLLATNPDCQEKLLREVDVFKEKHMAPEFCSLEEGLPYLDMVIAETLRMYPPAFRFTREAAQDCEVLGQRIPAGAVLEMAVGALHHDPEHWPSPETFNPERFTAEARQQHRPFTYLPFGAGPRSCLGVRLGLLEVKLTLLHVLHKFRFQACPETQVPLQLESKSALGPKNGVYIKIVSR
Outline: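 Human blood platelet microsomes incubated with [1-14C]arachidonic acid with or without inhibitor. Conversion to labeled thromboxane B2 quantified radiochromatographically. n = 2.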

Cc1ccc(OC(C)(C)C2OCC(C/C=C\CCC(=O)O)C(c3cccnc3)O2)c([N+](=O)[O-])c1 (stereo in doubt; 7x) was tested, and the Antagonist activity [1] was greater than 522, the Antagonist activity [2] was greater than 321 and the Antagonist activity [3] was greater than 321. For the same compound, the Inhibition [4] was 68.3%, the Antagonist activity [5] was greater than 47 and the Antagonist activity [6] was greater than 113. It also gave an Antagonist activity [7] greater than 92, an Antagonist activity [8] greater than 9 and an Antagonist activity [9] greater than 21. For the same compound, the IC50 [10] was 19 nM.
